≈ marks a conversion by molar mass, not a printed value.
Columns and labels:
[1] = system: Mycobacterium tuberculosis; assay: Antitubercular activity against Mycobacterium tuberculosis H37Rv by Alamar blue assay; assay type: functional, organism-based
Summary of the method: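 M. tuberculosis H37Rv (ATCC 27294) grown in BACTEC 12B medium and tested by Microplate Alamar Blue Assay. Ten 2-fold dilutions, typically from 100 to 0.19. IC90 is the concentration giving a 90% drop in fluorescence relative to controls.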

[2] = Cytotoxicity against african green monkey Vero cells after 72 hrs by cell titer-glo assay; assay type: cell-based; settings: chlorocebus sabaeus
Summary of the method: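 Vero cells, run alongside the TB dose-response assay; compound exposure 72 h, then viability read by ATP-based luminescence (CellTiter-Glo). CC50 taken from the dose–response curve by curve fitting.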

[3] = Selectivity index, ratio of CC50 for african green monkey Vero cells to IC90 for Mycobacterium tuberculosis H37Rv; assay type: toxicity, cell-based; settings: read-out: Selectivity Index
Summary of the method: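 Vero cells run in parallel with the TB dose-response assay. Viability is read after 72 h exposure by CellTiter-Glo luminescence, which quantifies cellular ATP. CC50 is fitted from the dose-response curve. IC90 for H37Rv comes from the MABA fluorescence readout, as a 90% reduction relative to controls.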

| SMILES | IC50 [1] [mg/L] | IC90 [1] [mg/L] | CC50 at 72 h [2] [mg/L] | selectivity ratio [3] |
| --- | --- | --- | --- | --- |
| COc1ccc(O)c(-c2csc(N/N=C(\C)c3ccncc3)n2)c1 | > 100 | > 100 | – | – |
| C/C(=N\Nc1nc(-c2cccs2)cs1)c1ccccn1 | 48.4 (≈ 161 µM) | 55.2 (≈ 184 µM) | – | – |
| C/C(=N\Nc1nc(-c2cccs2)cs1)c1cccnc1 | 92.2 (≈ 307 µM) | > 100 | – | – |
| C/C(=N\Nc1nc(-c2cccs2)cs1)c1ccncc1 | > 100 | > 100 | – | – |
| COc1ccc(O)c(-c2csc(N/N=C(\C)c3ccccn3)n2)c1 | 6.22 (≈ 18.3 µM) | 6.78 (≈ 19.9 µM) | > 40 | > 5.89 |
| COc1ccc(O)c(-c2csc(N/N=C(\C)c3cccnc3)n2)c1 | > 100 | > 100 | – | – |

— ChEMBL document CHEMBL1157858, “Synthesis and antituberculosis activity of some N-pyridyl-N'-thiazolylhydrazine derivatives” (Eur J Med Chem, 2010)
